Common to all, as to type: functional
For test [1], the species on record is Cavia porcellus. The experiment in a line: In vitro intrinsic activity was measured in guinea pig ileum. The method, boiled down:
(§1)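 Contraction of isolated guinea pig ileum. Peptide solutions were prepared and used the same day, then discarded. Responses were expressed as pD2, intrinsic activity (αE) and relative affinity.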

Test [2] is filed under the species Cavia porcellus. In words: In vitro (pD2) the negative log of the dose which causes half-maximal contraction was measured in guinea pig ileum. The method, boiled down:
as §1

The species entered for test [3] is Cavia porcellus. In words: In vitro relative affinity was measured in guinea pig ileum. In short, it runs like this: as §1
For a further test, the system named is Rattus norvegicus. In words: In vivo relative blood pressure potency was measured in rat.

The values below come from ChEMBL document CHEMBL1122182, “Structure-activity studies on the C-terminal amide of substance P” (1982).

Where a SMILES comes first, the peptide text is derived from it. [ ]: non-standard residue; d: D form. The star is where a group is joined. Nle = CCCC[C@H](N)C(=O)O; NEt2 = CCN(CC)*; X1 = CN(C)N*; NHNH2 = NN*

Consider `CCCC[C@H](NC(=O)[C@H](CC(C)C)NC(=O)CNC(=O)[C@H](Cc1ccccc1)NC(=O)[C@H](Cc1ccccc1)NC(=O)[C@H](CCC(N)=O)NC(=O)[C@@H](N)CCC(N)=O)C(N)=O` (H-QQFFGL[Nle]-NH2), for which the Activity in the test listed under Cavia porcellus [1] was 1. In the test filed under Cavia porcellus [2], this compound displayed a pD2 of 7.93.
For `CSCC[C@H](NC(=O)[C@H](CC(C)C)NC(=O)CNC(=O)[C@H](Cc1ccccc1)NC(=O)[C@H](Cc1ccccc1)NC(=O)[C@H](CCC(N)=O)NC(=O)[C@@H](N)CCC(N)=O)C(N)=O` (H-QQFFGLM-NH2), the RA in the test listed under Cavia porcellus [3] is 100%. The compound also gave an Activity in the test listed under Cavia porcellus [1] of 1. The compound also returned a pD2 in the test listed under Cavia porcellus [2] of 8.77. In the test with Rattus norvegicus, this compound returned an RBP of 100%.
On to `CCCC[C@H](NC(=O)[C@H](CC(C)C)NC(=O)CNC(=O)[C@H](Cc1ccccc1)NC(=O)[C@H](Cc1ccccc1)NC(=O)[C@H](CCC(N)=O)NC(=O)[C@@H](N)CCC(N)=O)C(=O)O` (H-QQFFGL[Nle]-OH), for which the RA in the test filed under Cavia porcellus [3] is reported as 2.6%. For the same compound, the Activity in the test listed under Cavia porcellus [1] is recorded as 1. The same compound showed a pD2 in the test listed under Cavia porcellus [2] of 6.34. The same compound had an RBP in the test with Rattus norvegicus of 1.5%.
The corresponding values for `CNC(=O)[C@H](CCSC)NC(=O)[C@H](CC(C)C)NC(=O)CNC(=O)[C@H](Cc1ccccc1)NC(=O)[C@H](Cc1ccccc1)NC(=O)[C@H](CCC(N)=O)NC(=O)[C@@H](N)CCC(N)=O` (H-QQFFGLM-NHMe) are 1%, 0.85, 6.77 and 5%.
The corresponding values for `COC(=O)[C@H](CCSC)NC(=O)[C@H](CC(C)C)NC(=O)CNC(=O)[C@H](Cc1ccccc1)NC(=O)[C@H](Cc1ccccc1)NC(=O)[C@H](CCC(N)=O)NC(=O)[C@@H](N)CCC(N)=O` (H-QQFFGLM-OMe) are 3.37%, 1, 7.3 and 1%.
For `CCCC[C@H](NC(=O)[C@H](CC(C)C)NC(=O)CNC(=O)[C@H](Cc1ccccc1)NC(=O)[C@H](Cc1ccccc1)NC(=O)[C@H](CCC(N)=O)NC(=O)[C@@H](N)CCC(N)=O)C(=O)NN` (H-QQFFGL[Nle]-NHNH2), the RA in the test filed under Cavia porcellus [3] is 5%. Also, the Activity in the test filed under Cavia porcellus [1] is 1. In the test filed under Cavia porcellus [2], this compound yielded a pD2 of 6.63. This compound yielded an RBP with Rattus norvegicus of 5.2%.
Take `CSCC[C@H](NC(=O)[C@H](CC(C)C)NC(=O)CNC(=O)[C@H](Cc1ccccc1)NC(=O)[C@H](Cc1ccccc1)NC(=O)[C@H](CCC(N)=O)NC(=O)[C@@H](N)CCC(N)=O)C(=O)NN` (H-QQFFGLM-NHNH2): the RA in the test listed under Cavia porcellus [3] turned out to be 1%. The Activity in the test filed under Cavia porcellus [1] came out at 1. In addition, in the test filed under Cavia porcellus [2], the pD2 is reported as 6.8. Besides, the RBP in the test with Rattus norvegicus stood at 0.4%.
The corresponding values for `CCCC[C@H](NC(=O)[C@H](CC(C)C)NC(=O)CNC(=O)[C@H](Cc1ccccc1)NC(=O)[C@H](Cc1ccccc1)NC(=O)[C@H](CCC(N)=O)NC(=O)[C@@H](N)CCC(N)=O)C(=O)N(CC)CC` (H-QQFFGL[Nle]-NEt2) are 1.3%, 1, 6.03 and 0.2%.
In the test filed under Cavia porcellus [3], `CCCC[C@H](NC(=O)[C@H](CC(C)C)NC(=O)CNC(=O)[C@H](Cc1ccccc1)NC(=O)[C@H](Cc1ccccc1)NC(=O)[C@H](CCC(N)=O)NC(=O)[C@@H](N)CCC(N)=O)C(=O)OC` (H-QQFFGL[Nle]-OMe) had an RA of 3.5%. In the test listed under Cavia porcellus [1], the Activity turned out to be 1. Moreover, the pD2 in the test listed under Cavia porcellus [2] turned out to be 6.47. The RBP in the test on Rattus norvegicus came out at 1.5%.
Regarding `CSCC[C@H](NC(=O)[C@H](CC(C)C)NC(=O)CNC(=O)[C@H](Cc1ccccc1)NC(=O)[C@H](Cc1ccccc1)NC(=O)[C@H](CCC(N)=O)NC(=O)[C@@H](N)CCC(N)=O)C(=O)NN(C)C` (H-QQFFGLM-X1), the RA in the test filed under Cavia porcellus [3] is 0.53%. In the test filed under Cavia porcellus [2], this compound returned a pD2 of 6.6. Besides, the RBP with Rattus norvegicus was under 0.05%.
For the compound `CSCC[C@H](NC(=O)[C@H](CC(C)C)NC(=O)CNC(=O)[C@H](Cc1ccccc1)NC(=O)[C@H](Cc1ccccc1)NC(=O)[C@H](CCC(N)=O)NC(=O)[C@@H](N)CCC(N)=O)C(=O)N(C)C` (H-QQFFGLM-NMe2), the RA in the test filed under Cavia porcellus [3] was under 0.01%. The RBP in the test with Rattus norvegicus is 0.2%.
